Compound activity deposited in PubChem by Johns Hopkins Ion Channel Center.
The list is not random: actives were taken first. Their share in the collection is about 3.8%.
hERG protect: hERG (human) protection from proarrhythmic block; activation (rescue from dofetilide block), less the hit threshold, % at 10 µM; AID 1511; CHO-hERG, FluxOR thallium flux, dofetilide IC70 present; 310,000 compounds, 0.51% hits;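 active = activation above the mean of controls blocked by dofetilide plus 5 SD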;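 also: thallium influx through hERG after potassium depolarization seen as dye fluorescence rise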
Target sequence (Q12809 whole entry, looked up): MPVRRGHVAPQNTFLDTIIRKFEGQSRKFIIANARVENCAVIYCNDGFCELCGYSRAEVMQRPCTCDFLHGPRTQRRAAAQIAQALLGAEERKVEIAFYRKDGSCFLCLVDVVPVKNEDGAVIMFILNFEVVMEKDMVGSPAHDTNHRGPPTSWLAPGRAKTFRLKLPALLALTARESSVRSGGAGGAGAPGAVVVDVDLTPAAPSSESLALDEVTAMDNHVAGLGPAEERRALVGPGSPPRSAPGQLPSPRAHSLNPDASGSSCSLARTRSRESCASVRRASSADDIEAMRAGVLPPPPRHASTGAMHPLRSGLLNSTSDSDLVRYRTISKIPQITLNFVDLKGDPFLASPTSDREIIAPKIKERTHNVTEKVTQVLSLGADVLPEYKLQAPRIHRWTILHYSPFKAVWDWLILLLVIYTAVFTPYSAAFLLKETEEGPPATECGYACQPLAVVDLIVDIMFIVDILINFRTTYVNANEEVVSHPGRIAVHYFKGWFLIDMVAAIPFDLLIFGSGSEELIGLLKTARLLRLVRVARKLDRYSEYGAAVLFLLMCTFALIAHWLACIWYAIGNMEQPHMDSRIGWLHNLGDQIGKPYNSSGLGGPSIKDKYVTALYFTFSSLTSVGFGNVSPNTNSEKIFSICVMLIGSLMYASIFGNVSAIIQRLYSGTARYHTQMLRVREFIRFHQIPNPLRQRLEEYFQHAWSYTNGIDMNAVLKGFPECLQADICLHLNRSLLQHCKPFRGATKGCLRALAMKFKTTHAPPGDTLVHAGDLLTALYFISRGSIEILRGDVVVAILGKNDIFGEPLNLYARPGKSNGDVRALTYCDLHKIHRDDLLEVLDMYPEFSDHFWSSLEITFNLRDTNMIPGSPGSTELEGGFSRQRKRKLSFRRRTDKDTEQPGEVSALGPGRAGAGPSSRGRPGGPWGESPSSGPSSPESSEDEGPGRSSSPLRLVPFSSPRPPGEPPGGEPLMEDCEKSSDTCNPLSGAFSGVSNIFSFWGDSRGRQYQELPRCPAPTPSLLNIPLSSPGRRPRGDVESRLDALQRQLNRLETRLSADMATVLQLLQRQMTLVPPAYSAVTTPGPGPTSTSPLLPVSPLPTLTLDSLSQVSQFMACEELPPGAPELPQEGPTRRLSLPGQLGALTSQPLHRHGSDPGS
KCNQ1 inh: human KCNQ1 channel inhibition; CHO-K1 KCNQ1, FluxOR thallium flux fluorescence; hits give high values; 310,000 compounds, 1.3% hits; B-score at 10 µM; AID 2642; P51787;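 active = compounds whose thallium flux B-score, printed positive for inhibition, exceeds three library SD while starting fluorescence stays within three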;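 also: channel opened by potassium depolarization with thallium stimulus after 20 min compound exposure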
KCNK3 block: human KCNK3 channel inhibition, primary screen | CHO-KCNK3 thallium flux, FluxOR fluorescence; hits give low values | B-score at 10 µM | 340,000 compounds, 0.84% hits | AID 602410;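 active = B-score under library mean minus 4 SD, starting fluorescence ratio at most library mean plus 5 SD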;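 also: more negative B-score means stronger inhibition of thallium flux through KCNK3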
Kir21 block: Kir2.1 (mouse) channel inhibition. P35561. HEK293-Kir2.1, FluxOR thallium flux fluorescence; hits give low values. B-score at 10 µM. 310,000 compounds, 0.85% hits. AID 1672;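 active = fluorescence ratio B-score at or below minus 3 SD of library scores, with starting-brightness B-score within 2 SD, cut at about -4.2 in these data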;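 also: channel flux triggered by added potassium and thallium sulfate stimulus; B-score of peak minus minimum fluorescence over baseline after thallium stimulus; more negative B-score means stronger Kir2.1 block with less thallium influx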
KCNQ1 pot: potentiates or activates the human KCNQ1 potassium channel; P51787; CHO-K1 KCNQ1, thallium flux FluxOR fluorescence; hits give high values; B-score at 10 µM; 310,000 compounds, 0.35% hits; AID 2648;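 active = fluorescence ratio B-score, a plate-corrected score, at least three library SD, with initial intensity B-score within 5 SD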
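Assay system: CHO-K1 cells stably expressing KCNQ1; Medium: assay buffer with matched DMSO; Also added: K+/Tl+ depolarizing stimulus; Dosing: single dose; Timing: dye 90 min, compound 20 min, room temperature; Measured by: kinetic FluxOR thallium fluorescence, 10-s 1-Hz baseline, 110-s post-stimulus read; Read-out: peak-minus-minimum fluorescence over initial fluorescence, negative-control normalized, B-scored.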
KCNK9 block: inhibitors of human KCNK9 two-pore domain potassium channel | Q9NPC2 | HEK293 KCNK9, FluxOR thallium flux fluorescence; hits give low values | B-score at 10 µM | 310,000 compounds, 1.2% hits | AID 488922;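 active = ratio B-score over 3 SD below the library mean, with starting fluorescence within 5 SD of its mean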;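 also: negative B-score means less thallium flux so channel inhibition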
KCNK9 block conf: human KCNK9 inhibitor confirmation. AID 492992. 4,900 compounds, 43% hits. inhibition, % at 10 µM. HEK293 KCNK9 cells, FluxOR thallium flux fluorescence. shares compounds with KCNK9 block;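 active = thallium signal inhibited by more than 5 SD of the compound-free buffer control wells, on both duplicate plates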
Kir2-1 spec: selectivity of KCNK9 modulators against mouse Kir2.1 | shares compounds with KCNK9 block | Kir2.1 cells, FluxOR thallium flux fluorescence | inhibition, % at 10 µM | 4,900 compounds, 4% hits;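 active = thallium signal drop more than 5 SD beyond the mean of the no-compound control wells, seen in both duplicate plates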;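 also: signal is fluorescence rise after thallium addition divided by baseline fluorescence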
HEK293 Tl ctr: second counter-screen for KCNK9 modulators: effect in non-induced cells; inhibition, % at 10 µM; non-induced KCNK9-HEK293, FluxOR thallium flux; AID 492997; shares compounds with KCNK9 block; 4,900 compounds, 40% hits;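 active = thallium signal drop beyond 5 SD of the untreated control mean, on both duplicate plates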
KCNK3 inh conf: human KCNK3 channel inhibition, confirmation assay. shares compounds with KCNK3 block. CHO-KCNK3 thallium flux, FluxOR fluorescence; 0% buffer, 100% carvedilol maximal block. ratio percent of control, % at 10 µM. 2,400 compounds, 99% hits. AID 651638;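 active = ratio percent of control, averaged over triplicates, above buffer control mean plus 5 SD, cut at about 64% in these data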;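 also: ratio is the fluorescence rise from min to max over baseline after thallium stimulus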
KCNK3 noninduced: KCNK3 inhibitor counter-screen hit in non-induced cells. non-induced KCNK3 parental cells, FluxOR thallium flux; hits give low values. shares compounds with KCNK3 block. 2,400 compounds, 40% hits. thallium flux ratio (lower = more inhibition) at 10 µM;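 active = thallium flux ratio, averaged over three wells, more than 5 SD below the buffer control mean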;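 also: host cells are CHO cells without KCNK3 induction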
A number is an active result; n = inactive; x = no result shown.

SMILES | hERG protect | KCNQ1 inh | KCNK3 block | Kir21 block | KCNQ1 pot | KCNK9 block | KCNK9 block conf | Kir2-1 spec | HEK293 Tl ctr | others
O=C(CCc1nc2ccccc2s1)OCc1ccccc1 | n | n | n | n | n | n | n | n | n
CCOc1cc(/C=C2\C(=O)N(Cc3ccc(C)cc3)C(C)=C2C(=O)OC)ccc1O | n | 7 | n | n | n | -10.7 | 41.0% | n | 31.5%
O=C(CC1CCCC1)N1CCCC(Nc2ccc(F)cc2)C1 (configuration not stated) | n | n | n | n | n | n | n | n | n
Cc1cc(OCCN2CCC(Cc3ccccc3)CC2)ccc1[N+](=O)[O-] | n | n | n | n | n | n | n | n | n
COC(=O)c1c(C(=O)OC)c(-c2ccc(Cl)c(Cl)c2)n2c1CCC2 | n | n | n | n | n | -8.2 | 32% | n | 32% | KCNK3 inh conf=92;KCNK3 noninduced=n
CCOC(=O)C1(C)NC(c2cccc(C)c2)C2C(=O)N(c3ccccc3)C(=O)C21 (configuration not stated) | n | n | n | n | n | n | n | n | n
Cc1cc(C)cc(NC(=O)c2cc(C)nc3ccccc23)c1 | n | n | n | n | n | n | x | x | x
Cc1sc2c(c1C)c(=O)n(-c1ccc(F)cc1)c(=O)n2CC(=O)NCc1ccco1 | x | x | n | x | x | x | x | x | x
OC(CSc1ccccc1Cl)CN1CCN(c2ccccc2F)CC1 (configuration not stated) | n | n | n | n | n | n | n | n | n
O=C(N/N=C/c1cccnc1)c1ccccc1OCc1ccc(Br)cc1 | n | n | -10.9 | n | n | -10.8 | 29.5% | n | n | KCNK3 inh conf=115.3;KCNK3 noninduced=0.157
Cc1nn2c(-c3cccc(NC(=O)c4ccco4)c3)nnc2c2ccccc12 | n | n | -14 | n | n | n | x | x | x | KCNK3 inh conf=106;KCNK3 noninduced=n
Oc1c(CN2CCOCC2)cc(CN2CCOCC2)c(O)c1CN1CCOCC1 | x | x | n | x | x | x | x | x | x
N#CCc1nn(Cc2ccc(F)cc2)c(=O)c2ccccc12 | n | n | -9 | n | n | n | x | x | x | KCNK3 inh conf=94;KCNK3 noninduced=n
CCn1ncc(-c2ccnc3cc(C(=O)O)nn23)c1C | n | n | n | n | n | n | x | x | x
CCN(C(=O)COC(=O)CCc1ccccc1)c1ccccc1 | n | n | -9.5 | n | n | n | x | x | x | KCNK3 inh conf=81;KCNK3 noninduced=n
COc1ccccc1NS(=O)(=O)c1ccc(O)c(C(=O)OCc2cccc([N+](=O)[O-])c2)c1 | n | n | -8.8 | n | n | -9.2 | n | n | 28% | KCNK3 inh conf=99;KCNK3 noninduced=n
Cc1cccc(NC(=O)c2cc3ccccc3nc2C)c1 | n | n | n | n | n | n | x | x | x
Fc1ccc(/C=C2\CCCC3=C2Nc2ncnn2C3c2ccc(F)cc2)cc1 (configuration not stated) | n | n | -9.6 | n | n | n | x | x | x | KCNK3 inh conf=114;KCNK3 noninduced=0.14
Cc1c(NCc2nc3ccccc3[nH]2)c(=O)n(-c2ccccc2)n1C | n | n | n | n | n | n | x | x | x
COc1ccc(-c2[nH]ncc2[C@@H]2C[C@H]3CN(Cc4ccccc4C)C(=O)[C@]34CCCN24)cc1 | n | n | n | n | n | n | n | n | n
O=C(CC1Oc2ccccc2NC1=O)NCc1ccccc1 (configuration not stated) | n | n | n | n | n | n | x | x | x
CC1c2cc3c(cc2CCN1C(=O)c1ccc(Br)cc1)OCCCO3 (configuration not stated) | n | n | n | n | n | n | x | x | x
CCC(CC)C(=O)Oc1c(Sc2ccccc2[N+](=O)[O-])c(C)nn1C(C)(C)C | n | n | n | n | n | -12 | 52% | n | 33%
CCCCCCCC(=O)NNC(=O)c1c(O)c2ccccc2n(CCC)c1=O | n | n | n | n | n | n | n | n | n
CC(=O)Nc1ccc(/C=C2\Sc3ccccc3C2=O)cc1 | n | n | n | n | n | n | x | x | x
SMILES | hERG protect | KCNQ1 inh | KCNK3 block | Kir21 block | KCNQ1 pot | KCNK9 block | KCNK9 block conf | Kir2-1 spec | HEK293 Tl ctr | others
Cc1ccc(C(c2nnnn2C2CCCCC2)N(C)C2CCCCC2)cc1 (configuration not stated) | n | n | n | n | n | -9.4 | n | n | 43% | KCNK3 inh conf=117;KCNK3 noninduced=0.13
COC(=O)c1cc(COc2ccc3oc(C)c(C(=O)OC(C)C)c3c2)c(C)o1 | n | n | n | n | n | -10.2 | n | n | 46.0% | KCNK3 inh conf=92.3;KCNK3 noninduced=0.142
COc1ccc(Cl)cc1C(=O)Nc1ccc(NC(C)=O)cc1 | n | n | n | n | n | n | x | x | x
CCN(CC)S(=O)(=O)c1ccc(N2CCCC2)c(C(=O)Nc2ccc(OC)c(Cl)c2)c1 | n | n | n | n | n | n | x | x | x
CCCCn1c(N)c(N(CCOC)C(=O)C2CCN(S(=O)(=O)c3ccc(F)cc3)CC2)c(=O)[nH]c1=O | n | n | n | n | n | n | x | x | x
Cc1cc(C(=O)Cn2nc(C(=O)O)c3ccccc3c2=O)c(C)n1-c1cccc(C(F)(F)F)c1 | n | n | n | n | n | n | n | n | n
CCCCCCCCCCOC(=O)Cn1c(COc2ccccc2OC)[n+](C)c2ccccc21 | n | n | n | -17 | n | -15 | 78% | 84% | 42%
Cc1cc(N2CCOCC2)nc2ccc(NC(=S)NCCN(C)C)cc12 | n | n | n | n | n | n | x | x | x
CC(Oc1ccccc1)C(=O)Nc1cccc(-c2nc3ccccc3[nH]2)c1 (configuration not stated) | n | n | -11 | n | n | -7.4 | x | x | x | KCNK3 inh conf=100;KCNK3 noninduced=0.14
CCN1CC2=C(OC(N)=C(C#N)C2c2ccccc2)/C(=C\c2ccccc2)C1 (configuration not stated) | n | n | -8.92 | n | n | -8.79 | 29.0% | n | 26.0% | KCNK3 inh conf=105.3;KCNK3 noninduced=n
CSCc1c(C(=O)Nc2ccc3c(c2)OCO3)oc2ccccc12 | n | n | -8.7 | n | n | -9.5 | 39% | n | 30% | KCNK3 inh conf=124;KCNK3 noninduced=0.15
COc1ccccc1NC(=O)c1ccc(S(=O)(=O)N(C)c2ccccc2)cc1 | x | x | n | x | x | x | x | x | x
